Activity calls are given as the source filed them. The rule behind the calls is not given here.

The nature of experiment [1]: Selectivity ratio of IC50 for HIV1 group M subtype B reverse transcriptase p66 R448A mutant RNase H activity to IC50 for HIV1 reverse transcriptase RNase H activity.
The nature of experiment [2]: Selectivity ratio of IC50 for HIV1 group M subtype B reverse transcriptase p66 N474A mutant RNase H activity to IC50 for HIV1 reverse transcriptase RNase H activity.
The target of experiment [3] is Human immunodeficiency virus type 1 reverse transcriptase (Human immunodeficiency virus 1, UniProt Q72547, R448A). The experiment is described as follows: Inhibition of HIV1 group M subtype B reverse transcriptase p66 R448A mutant RNase H activity using 18-nucleotide 3'-fluorescein-labeled RNA/5'-[…]-labeled DNA hybrid as substrate after 1 hr by fluorescence assay. Further details: species or system HIV-1 group M. The method, boiled down:
(§1)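 Mutations were introduced into the p66 subunit of subtype B RT. Enzyme amounts were set within the linear range: R448A 37.5 ng, N474A 62.5 ng, A502F 100 ng, R557A 75 ng. Buffer was 50 mM Tris-HCl pH 7.8, 6 mM MgCl2, 1 mM DTT, 80 mM KCl, with 0.25 μM fluorescein/dabcyl hybrid and water-diluted inhibitor. Incubation 1 h at 37 °C, EDTA stop, read at 490/528 nm.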

Experiment [4] has as its target Human immunodeficiency virus type 1 reverse transcriptase (Human immunodeficiency virus 1, UniProt Q72547, R557A). The experiment can be described thus: Inhibition of HIV1 group M subtype B reverse transcriptase p66 R557A mutant RNase H activity using 18-nucleotide 3'-fluorescein-labeled RNA/5'-[…]-labeled DNA hybrid as substrate after 1 hr by fluorescence assay. Further details: species or system HIV-1 group M. The procedure, abridged: as §1

For experiment [5], the target named is Human immunodeficiency virus type 1 reverse transcriptase (Human immunodeficiency virus 1, UniProt Q72547). The experiment is described as follows: Inhibition of HIV1 reverse transcriptase RNase H activity using 18-nucleotide 3'-fluorescein-labeled RNA/5'-[…]-labeled DNA hybrid as substrate after 1 hr by fluorescence assay. The procedure, abridged:
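Polymerase-independent RNase H assay with 20 ng wild-type RT in 50 mM Tris-HCl pH 7.8, 6 mM MgCl2, 1 mM DTT and 80 mM KCl. Substrate was 0.25 μM RNA/DNA hybrid with a fluorescein-labelled RNA and a dabcyl-labelled DNA. Inhibitor was diluted in water over increasing concentrations. Incubation 1 h at 37 °C, stopped with EDTA, read at 490/528 nm. IC50 was averaged over three independent experiments.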

A short description of experiment [6]: Binding affinity to Mg2+ at 3 x 10^-5 M to 8 x 10^-5 M by UV-Vis spectrophotometric method. The procedure, abridged:
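UV-vis spectrophotometric titration of the compound in absolute ethanol with MgCl2, read in a quartz cuvette with a 1 cm path. MgCl2 was diluted in absolute ethanol to 13 stock solutions spanning 4 10–5 to 0.2 M (stock concentrations). Spectra were recorded across increasing Mg2+ levels, and isosbestic points were used to judge complexation equilibria. Each experiment was done in triplicate.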

The nature of experiment [7]: (§2) Binding affinity to Mg2+ assessed as hyperchromic effect at 3 x 10^-5 M to 8 x 10^-5 M by UV-Vis spectrophotometric method. The method, boiled down: (§3)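 UV-vis titration with MgCl2 in a 1 cm quartz cuvette. MgCl2 was diluted in absolute ethanol to 13 stock solutions spanning 4 10–5 to 0.2 M. Spectra were followed for absorbance changes and isosbestic points. Each experiment was done in triplicate.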

Experiment [8] is described as follows: Selectivity ratio of IC50 for HIV1 group M subtype B reverse transcriptase p66 R557A mutant RNase H activity to IC50 for HIV1 reverse transcriptase RNase H activity.
Experiment [9] is described as follows: Selectivity ratio of IC50 for HIV1 group M subtype B reverse transcriptase p66 A502F mutant RNase H activity to IC50 for HIV1 reverse transcriptase RNase H activity.
Experiment [10] relates to Human immunodeficiency virus 1. The experiment can be described thus: Antiviral activity against HIV1 assessed as inhibition of viral replication at 40 uM by cell-based assay. In kind it is functional, organism-based.
The target of experiment [11] is Human immunodeficiency virus type 1 reverse transcriptase (Human immunodeficiency virus 1, UniProt Q72547, N474A). The experiment is described as follows: Inhibition of HIV1 group M subtype B reverse transcriptase p66 N474A mutant RNase H activity using 18-nucleotide 3'-fluorescein-labeled RNA/5'-[…]-labeled DNA hybrid as substrate after 1 hr by fluorescence assay. Further details: species or system HIV-1 group M. The method, boiled down:
as §1

Experiment [12] in a line: as §2. The procedure, abridged:
as §3
The source holds these as a separate data set.

The target in experiment [13] is Human immunodeficiency virus type 1 reverse transcriptase (Human immunodeficiency virus 1, UniProt Q72547, A502F). The experiment can be described thus: Inhibition of HIV1 group M subtype B reverse transcriptase p66 A502F mutant RNase H activity using 18-nucleotide 3'-fluorescein-labeled RNA/5'-[…]-labeled DNA hybrid as substrate after 1 hr by fluorescence assay. Also noted: species or system HIV-1 group M. The procedure, abridged:
as §1

As for `CCOc1cc(/C=C2\SC(=S)N(c3ccccc3)C2=O)cc([N+](=O)[O-])c1O`, the Ratio IC50 in [1] turned out to be 0.9; in [2] it was 11.4; in experiment [8] it was 1.5; in experiment [9] it was 2.1. Further, the IC50 worked out at 11.3 µM in experiment [3]; 18.6 µM in [4]; 12.8 µM in experiment [5]; 146 µM in experiment [11]; 26.3 µM in experiment [13]. In addition, the result in [6], in experiment [7] and in experiment [12] was Active. For the same compound, the inhibition result in [10] was “inactive”.

Source of the values: ChEMBL document CHEMBL4261575, “Structure-guided approach identifies a novel class of HIV-1 ribonuclease H inhibitors: binding mode insights through magnesium complexation and site-directed mutagenesis studies” (Medchemcomm, 2018).
